E-sel inducer: induces E-selectin expression in human endothelial cells | P16581 | HUVEC E-selectin immunofluorescence imaging; normalized: neutral wells 0, TNF-alpha wells 100 | activation, % at 7.58 µM | 0.37% of 260,000 active | AID 686992;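 active = mean E-selectin-positive cell signal at least 10% of the positive control, reached in at least 60% of replicates, without over 20% cell loss; inconclusive = no rule given, readout overlaps actives, possibly toxicity-flagged; inactive = the rest, including those meeting only one limit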
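assay system = HUVEC, human umbilical vein endothelial cells | input = 3,000 HUVEC seeded per well | medium = EGM-2 growth medium on 0.1% gelatin-coated wells | dosing = one compound dose added by pin transfer | signal = immunofluorescence imaging | read-out basis = % PE-positive cells | control set = TNF-alpha, DMSO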
Statin myotox sup: suppressors of simvastatin-induced myotoxicity in C2C12 myotubes | ATP luminescence, 48 h; scaled: DMSO 0, geranylgeraniol control 100 | rescue of ATP level, % at 7.49 µM | AID 602340 | 0.78% of 330,000 active;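 active = mean ATP rescue above about 67%, or every replicate alone reaching that limit, limit read from the data, passing the limit was not always enough; inconclusive = no clear call, values can overlap the other calls; inactive = mean under the limit and some replicate under it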;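 note: myotubes were challenged with 10 µM simvastatin during compound exposure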
Xi reactivation: X-chromosome reactivation activator. XiGFP mouse fibroblasts, % GFP-positive cells imaging, 3 d; cells co-treated with 5-aza-dC sensitizer; scaled so ellipticine positive control = 100%. activation, % at 7.58 µM. 0.055% of 360,000 active;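 active = mean normalized replicate activation at least 10% and every replicate at or above 10%; inconclusive = only one of the two criteria met; inactive = mean below 10% and not all replicates reach 10%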
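System: 68-5-11 XiGFP fibroblast line; Timing: 3 days compound exposure; Compound dosing: one concentration, pinned; Benchmarks: positive control ellipticine, 6 µM final; Buffer or medium: DMEM containing 5-aza-dC.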
PglD inh: blocks C. jejuni PglD acetyltransferase activity; purified PglD enzyme, DTNB colorimetric CoA detection; inhibition, % at 12.5 µM; AID 602405; 0.098% of 360,000 active; in the data active = inhibition above about 16%, passing the limit was not always enough; inconclusive = no clear call, values can overlap the other calls
DENV2 CPE: protects cells from dengue virus 2 cytopathic effect. DENV2-infected cells, cytopathic effect rescue, plate reader. CPE inhibition, % at 9.99 µM. 1.7% of 350,000 active. AID 651640; in the data active = CPE inhibition above about 20%, passing the limit was not always enough; inconclusive = no clear call, values can overlap the other calls; tested in BHK-21 cells
FGF22 binding-1: FGF22 (human) thermal shift binding; Q9HCT0; recombinant FGF22 thermal shift, SYPRO orange fluorescence; percent of sucrose octasulfate shift, DMSO zero; activity (Tm shift, normalised), % at 9.99 µM; 1.5% of 340,000 active;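 active = mean Tm shift, scaled 0 neutral to 100 positive control, at about 1.3% or above, every replicate too, limit read from the data; inconclusive = no clear call, values can overlap the other calls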
Target sequence (Q9HCT0 whole entry, looked up): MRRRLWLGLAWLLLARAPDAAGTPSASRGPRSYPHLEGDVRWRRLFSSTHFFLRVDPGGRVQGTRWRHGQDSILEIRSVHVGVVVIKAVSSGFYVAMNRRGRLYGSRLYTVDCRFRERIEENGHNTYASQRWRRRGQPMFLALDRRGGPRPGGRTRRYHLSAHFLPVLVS
FGF22 binding-2: FGF22 (human) binding in thermal shift. shares compounds with FGF22 binding-1. recombinant FGF22 thermal shift, SYPRO orange fluorescence. 2% of 1,000 active. thermal shift activity, °C (ΔTm) at 38 µM;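 active = fitted rise in melting shift crosses a set limit at or below the top valid dose tested; inconclusive = flat fit at mid-level activity, or a poor quality fit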
SYPRO no-protein: compound-only SYPRO artifact for FGF22 binders | compound-only SYPRO orange thermal shift counter-screen, no protein | AC50, µM (titrated, usually from 38 µM) | AID 743019 | 2% of 1,000 active | shares compounds with FGF22 binding-1;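 active = rising signal whose fitted curve reaches the 0.54 level within the top valid dose, showing a melting point, actives reach about 13 µM in these data; inactive = the rest, including activity in the opposite direction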; note: value is where the raw curve crosses a fixed level and not half-maximal
Numbers stand for hits; - = inactive; ? = inconclusive; . = no result given; ! = a repeat was not active. In the library only some 3.3% were active in any assay of this set; here they are far more common.

SMILES	E-sel inducer	Statin myotox sup	Xi reactivation	PglD inh	DENV2 CPE	FGF22 binding-1	FGF22 binding-2	SYPRO no-protein
O=c1ccc2nc3ccccc3sc-2c1	-	-	-	-	?	1.7	-	-
COC(=O)c1ccccc1-c1ccc(C=O)o1	.	-	-	.	-	.	.	.
COCC(=O)Nc1ccc2c(c1)[C@H]1C[C@@H](CC(=O)NCc3ccccn3)O[C@H](CO)[C@H]1O2	-	-	-	-	-	1.3	-	-
O=C(C[C@H]1CC[C@@H](NC(=O)Nc2cc(F)ccc2F)[C@@H](CO)O1)Nc1ccc(-c2ccccc2)cc1	-	-	-	-	-	1.3	-	-
C[C@@H]1CCCCO[C@H](CN(C)C(=O)Nc2ccccc2)[C@@H](C)CN([C@H](C)CO)C(=O)c2cc(NC(=O)Nc3ccc(C(F)(F)F)cc3)ccc2O1	-	.	-	.	-	-	.	.
O=C(Nc1ccc(O)cc1)c1cccc(Oc2ccc([N+](=O)[O-])cc2)c1	.	.	-	.	-	3.1	-	-
O=C(C[C@H]1CC[C@@H]2[C@H](COC[C@@H](O)CN2C(=O)Nc2cc(Cl)cc(Cl)c2)O1)NCC1CCCCC1	-	-	-	-	?	-	.	.
COc1ccccc1S(=O)(=O)N(C)C[C@@H]1Oc2cc(C#CCC(C)C)ccc2S(=O)(=O)N([C@@H](C)CO)C[C@H]1C	.	-	-	-	-	20.6	-	-
C[C@H](CO)N1C[C@H](C)[C@@H](CN(C)C(=O)C2CC2)Oc2cc(-c3cncnc3)ccc2S1(=O)=O	-	-	-	.	.	.	.	.
Cc1noc(C)c1S(=O)(=O)N(C)C[C@@H]1OCCCC[C@@H](C)Oc2ccc(NC(=O)NC3CCCCC3)cc2C(=O)N([C@H](C)CO)C[C@@H]1C	-	.	-	-	-	-	.	.
COc1ccc(/C=N/NC(=O)Cc2ccc(Cl)cc2)cc1OC	.	.	-	.	-	-	.	.
Cc1ccc(-c2n[nH]c(=S)n2/N=C/c2c(C)[nH]n(-c3ccccc3)c2=O)cc1	-	-	-	-	-	2.7	-	-
CNC(=O)C[C@@H]1CC[C@@H]2[C@@H](COc3ccc(NS(=O)(=O)c4ccccc4C)cc3C(=O)N2C)O1	-	-	-	-	?	20	-	-
CO[C@@H]1CN(C)C(=O)c2ccc(NS(=O)(=O)c3ccc(Oc4ccccc4)cc3)cc2OC[C@H](C)NC[C@@H]1C	-	-	-	-	-	1.2	-	-
O=C(C[C@@H]1C[C@H]2c3cc(NC(=O)C4CCC4)ccc3O[C@H]2[C@@H](CO)O1)NCc1cc(F)ccc1F	-	-	-	-	-	28	-	-
O=C(O)C[C@@H]1C[C@@H]2c3cc(NC(=O)Nc4ccc(F)cc4)ccc3O[C@@H]2[C@H](CO)O1	-	-	-	-	-	-	.	.
CC(=O)N1[C@@H]2Cn3c(cccc3=O)[C@H]1[C@@H](C(=O)N[C@@H](C)c1ccccc1)[C@@H]2CO	-	.	-	.	-	.	.	.
CCNC(=O)C1(C)CCCN(C(=O)C2(c3ccc(Cl)cc3)CCCC2)C1 (configuration not stated)	-	-	-	-	-	1.6	-	-
COc1ccccc1NC(=O)N[C@@H]1CC[C@@H](CCn2cc(-c3ccccc3OC)nn2)O[C@@H]1CO	-	-	-	-	-	1.7	-	-
Cc1cc(-c2ccccc2)n2ncc(-c3ccccc3)c2n1	.	.	-	.	-	-	.	.
CCn1c(=O)c(C(C)=O)nc2ccccc21	.	-	.	-	.	.	.	.
COC(=O)[C@]1(C)N[C@H](c2ccc(-c3ccccc3)cc2)[C@@H]2C(=O)N(C)C(=O)[C@@H]21	-	-	-	-	-	8.1	-	-
Cc1ccccc1NC(=O)C[C@H]1CC[C@H]2[C@@H](COc3ccc(NC(=O)c4ccc(Cl)cc4)cc3C(=O)N2C)O1	.	.	-	.	.	.	.	.
COc1ccc(Cc2nnc(-c3ccccc3)o2)cc1	-	-	-	.	-	16.6	-	-
Cc1cc(-c2onc(C)c2C(N)=O)no1	.	-	-	.	-	-	.	.
SMILES	E-sel inducer	Statin myotox sup	Xi reactivation	PglD inh	DENV2 CPE	FGF22 binding-1	FGF22 binding-2	SYPRO no-protein
COc1cc(/C=N/NC(=O)c2ccncc2)ccc1OCC(=O)Nc1cccc([N+](=O)[O-])c1	-	-	-	-	-	1.9	-	-
CS(=O)(=O)Nc1ccc2c(c1)[C@@H]1C[C@H](CC(=O)NCCc3ccccc3)O[C@@H](CO)[C@@H]1O2	-	-	-	-	-	1.4	-	-
C[C@H](CO)N1C[C@H](C)[C@H](CN(C)S(=O)(=O)c2ccc(Cl)cc2)Oc2c(NC(=O)c3nc4ccccc4s3)cccc2C1=O	-	-	-	-	-	-	.	.
Cn1c(-c2ccco2)n[nH]c1=S	.	.	-	.	-	-	.	.
CNC(=O)C[C@@H]1CC[C@@H]2[C@H](COc3ccc(NC(=O)c4cccc(F)c4)cc3C(=O)N2C)O1	-	-	-	-	-	16!	-	-
NNC(=O)CN1C(=O)C2(OCCO2)c2ccccc21	-	-	-	-	-	30	-	-
O=C1N[C@H](c2ccccc2)COCc2cnnn2CC[C@@H]1Cc1ccc(-c2ccccc2)cc1	.	.	-	.	.	.	.	.
COc1ccc(NC(=O)N(C)C[C@H]2Oc3ccc(NC(=O)Nc4ccc(C(F)(F)F)cc4)cc3CC(=O)N([C@@H](C)CO)C[C@@H]2C)cc1	-	-	-	-	-	-	.	.
C[C@H](CO)N1C[C@H](C)[C@@H](CN(C)C)Oc2ncc(-c3cccnc3)cc2C1=O	.	-	.	-	?	1.7	-	-
C[C@H]1CN([C@@H](C)CO)C(=O)Cc2cc(NC(=O)Nc3ccc4c(c3)OCO4)ccc2O[C@H]1CN(C)S(C)(=O)=O	-	-	-	-	-	-	.	.
COCCNC(=O)C[C@@H]1CC[C@@H]2[C@H](COC[C@H](O)CN2C(=O)c2cc(Cl)cc(Cl)c2)O1	-	-	-	-	?	-	.	.
COc1ccccc1CNC(=O)C[C@H]1C[C@@H]2c3cc(NC(=O)c4cccnc4)ccc3O[C@@H]2[C@H](CO)O1	-	-	-	-	-	-	.	.
C[C@@H]1CN([C@H](C)CO)S(=O)(=O)c2ccc(-c3ccc(F)cc3)cc2O[C@@H]1CN(C)C(=O)Nc1ccccc1F	-	-	-	-	.	1.8	-	-
COc1ccc(S(=O)(=O)N(C)C[C@H]2Oc3ccc(N(C)C)cc3CC(=O)N([C@H](C)CO)C[C@H]2C)cc1	-	-	-	-	-	-	.	.
